According to ChEMBL document CHEMBL3227985, “N-Alkylated 2-aminotetralins: central dopamine-receptor stimulating activity” (J Med Chem, 1979):
Activity calls are given as the source filed them. The calls are words filed in the database; no cut-off is given here.

Columns and labels:
[1] = tested on: Rattus norvegicus; experiment: Central dopamine receptor stimulating activity in Sprague-Dawley rat assessed as reduction in DOPA accumulation in limbic region of brain at 2 umol/kg, sc by spectrophotometric method; assay type: functional; details: Limbic system
How it was run: (§1)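 Male Sprague-Dawley rats (200-350 g), reserpinized. Compounds dissolved in saline immediately before use, neutral pH, 10 mL/kg, given sc over a dose range. Aromatic-L-amino-acid decarboxylase inhibited (100 mg/kg). Dopa and 5-HTP accumulation measured spectrophotometrically in striatum, limbic forebrain and remaining hemispheral portions. ED50 = dose giving 50% of maximal reduction versus control portions, estimated from dose-response curves. Experiments run 9–12 a.m.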

[2] = tested on: Rattus norvegicus; experiment: Central dopamine receptor stimulating activity in reserpenized Sprague-Dawley rat assessed as duration of action of motor activity at 20 umol/kg, po administered via stomach tube measured 6 hrs post-reserpine challenge by motility meter analysis; assay type: functional
How it was run: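 Male Sprague-Dawley rats (200-350 g) given reserpine 10 mg/kg ip 6 h before testing. Drug in saline, 20 µmol/kg po by stomach tube. Rats then placed singly in photocell motility meters. Counts recorded per 5-min period until effect ceased (<10 counts/5 min) to give duration of action. Testing 1–6 p.m.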

[3] = tested on: Rattus norvegicus; experiment: Central dopamine receptor stimulating activity in reserpenized Sprague-Dawley rat assessed as duration of action of motor activity at 2 umol/kg, sc measured 6 hrs post-reserpine challenge by motility meter analysis; assay type: functional
How it was run: (§2)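 Male Sprague-Dawley rats (200-350 g) given reserpine 10 mg/kg ip 6 h before testing. Drug in saline, 2 µmol/kg sc in the neck. Rats then placed singly in photocell motility meters. Counts recorded per 5-min period until effect ceased (<10 counts/5 min), giving duration and AUC. Means of four to six recordings. Testing 1–6 p.m.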

[4] = tested on: Rattus norvegicus; experiment: Central dopamine receptor stimulating activity in Sprague-Dawley rat assessed as reduction in DOPA accumulation in striatum of brain at 2 umol/kg, sc by spectrophotometric method; assay type: functional; how it was run: as §1
[5] = tested on: Rattus norvegicus; experiment: Central dopamine receptor stimulating activity in reserpenized Sprague-Dawley rat assessed as latency period of motor activity at 2 umol/kg, sc measured 6 hrs post-reserpine challenge by motility meter analysis; assay type: functional; how it was run: as §2
[6] = tested on: Rattus norvegicus; experiment: Central serotonin receptor stimulating activity in Sprague-Dawley rat assessed as reduction in 5-HTP accumulation in striatum of brain at 2 umol/kg, sc by spectrophotometric method; assay type: functional, organism-based; how it was run: as §1
[7] = tested on: Rattus norvegicus; experiment: Central serotonin receptor stimulating activity in Sprague-Dawley rat assessed as reduction in 5-HTP accumulation in limbic region of brain at 2 umol/kg, sc by spectrophotometric method; assay type: functional, organism-based; details: Limbic system; how it was run: as §1
[8] = tested on: Rattus norvegicus; experiment: Central noradrenaline receptor stimulating activity in Sprague-Dawley rat assessed as reduction in DOPA accumulation in hemispheral portion of cerebrum at 2 umol/kg, sc by spectrophotometric method; assay type: functional, organism-based; how it was run: as §1
[9] = tested on: Rattus norvegicus; experiment: Toxicity in sc dosed Sprague-Dawley rat assessed as gross behaviour at ED50; assay type: organism-based; details: in vivo
[10] = tested on: Rattus norvegicus; experiment: Central serotonin receptor stimulating activity in Sprague-Dawley rat assessed as reduction in 5-HTP accumulation in hemispheral portion of cerebrum at 2 umol/kg, sc by spectrophotometric method; assay type: functional, organism-based; how it was run: as §1

Row | Compound | ED50 [1] [µmol/kg] | Time [2] [min] | Time [3] [min] | ED50 [4] [µmol/kg] | Time [5] [min] | Activity [6] | Activity [7] | Activity [8] | Activity [9] | Activity [10]
1 | CN1CCc2cccc3c2[C@H]1Cc1ccc(O)c(O)c1-3 [APOMORPHINE] | 0.19 | 33 | 60 | 0.22 | 0 |  |  |  |  | 
2 | Br.CCCN(CC)C1CCc2c(O)cccc2C1 (stereo not drawn) | 0.024 | 40 | 82 | 0.017 | 0 | inactive | inactive | inactive | Non-toxic | inactive
3 | Br.CCCN(C)C1CCc2c(O)cccc2C1 (stereo not drawn) | 0.023 |  | 73 | 0.029 | 0 | inactive | inactive | inactive | Non-toxic | inactive
4 | Br.CCCCN(CC)C1CCc2c(O)cccc2C1 (stereo not drawn) | 0.03 | 63 | 118 | 0.035 | 0 | inactive | inactive | inactive | Non-toxic | inactive
5 | Br.CCCN(C(C)C)C1CCc2c(O)cccc2C1 (stereo not drawn) | 0.07 |  | 55 | 0.087 | 4 | inactive | inactive | inactive | Non-toxic | inactive
6 | CCCCN(CCC)C1CCc2c(cccc2OC)C1.Cl (stereo not drawn) | 0.04 |  | 106 | 0.036 | 14 | inactive | inactive | inactive | Non-toxic | inactive
7 | Br.CCCN(CCC)C1CCc2c(O)cccc2C1 (stereo not drawn) | 0.011 | 121 | 127 | 0.009 | 0 | inactive | inactive | inactive | Non-toxic | inactive
8 | CCCN(CC(C)(C)C)C1CCc2c(O)cccc2C1.Cl (stereo not drawn) | 0.2 |  | 68 | 0.12 | 9 | inactive | inactive | inactive | Non-toxic | inactive
9 | Br.CCN(C)C1CCc2c(O)cccc2C1 (stereo not drawn) | 0.074 |  | 31 | 0.053 | 3 | inactive | inactive | inactive | Non-toxic | inactive
10 | CCCN(C)C1CCc2c(cccc2OC)C1.Cl (stereo not drawn) | 0.12 |  | 69 | 0.096 | 15 | inactive | inactive | inactive | Non-toxic | inactive
11 | Br.CCCCN(CCC)C1CCc2c(O)cccc2C1 (stereo not drawn) | 0.011 | 117 | 158 | 0.014 | 0 | inactive | inactive | inactive | Non-toxic | inactive
12 | CCCCN(CC)C1CCc2c(cccc2OC)C1.Cl (stereo not drawn) | 0.068 |  | 140 | 0.079 | 16 | inactive | inactive | inactive | Non-toxic | inactive
